Assay outcomes from PubChem.
TRPC4 PAM – allosterically enhances the mouse TRPC4 cation channel; Q9QUQ5; HEK293 TRPC4beta/mu-opioid, DAMGO EC20, Fluo-4 Ca2+ flux; hits give high values; B-score at 10 µM; 310,000 compounds, 0.42% hits; AID 2227;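 active means B-score of calcium response area above 5 SD of library B-scores, with initial fluorescence ratio within 5 SD of library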
TRPC4 block – blocks the mouse TRPC4 cation channel; HEK293 TRPC4beta/mu-opioid, DAMGO-evoked Fluo4 calcium flux; hits give low values; B-score at 10 µM; 300,000 compounds, 0.39% hits; AID 2247;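 active means B-score over 3 SD under the library average, no early fluorescence shift, positive overall ratio signal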
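Assay system: Stable TRPC4beta/mu-opioid receptor HEK293 cells | Reagent: DAMGO in two steps, submaximal then maximal | Compound dosing: Single concentration per test compound | Signal: Fluo4 Ca2+ flux fluorescence | Evaluation: Per-well B score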
TRPC6 inh – inhibitors of mouse TRPC6 channel. Q61143. HEK293-TRPC6, membrane potential dye, ACh-evoked depolarization; hits give low values. B-score at 10 µM. 310,000 compounds, 1.1% hits. AID 2553;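 active means B-score under library mean minus 3 SD, initial fluorescence not abnormally high, positive integrated signal ratio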;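 further: B-score derived from integrated fluorescence ratio over the kinetic read; more negative B-score means stronger inhibition of depolarization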
Target sequence (Q61143 whole entry, looked up): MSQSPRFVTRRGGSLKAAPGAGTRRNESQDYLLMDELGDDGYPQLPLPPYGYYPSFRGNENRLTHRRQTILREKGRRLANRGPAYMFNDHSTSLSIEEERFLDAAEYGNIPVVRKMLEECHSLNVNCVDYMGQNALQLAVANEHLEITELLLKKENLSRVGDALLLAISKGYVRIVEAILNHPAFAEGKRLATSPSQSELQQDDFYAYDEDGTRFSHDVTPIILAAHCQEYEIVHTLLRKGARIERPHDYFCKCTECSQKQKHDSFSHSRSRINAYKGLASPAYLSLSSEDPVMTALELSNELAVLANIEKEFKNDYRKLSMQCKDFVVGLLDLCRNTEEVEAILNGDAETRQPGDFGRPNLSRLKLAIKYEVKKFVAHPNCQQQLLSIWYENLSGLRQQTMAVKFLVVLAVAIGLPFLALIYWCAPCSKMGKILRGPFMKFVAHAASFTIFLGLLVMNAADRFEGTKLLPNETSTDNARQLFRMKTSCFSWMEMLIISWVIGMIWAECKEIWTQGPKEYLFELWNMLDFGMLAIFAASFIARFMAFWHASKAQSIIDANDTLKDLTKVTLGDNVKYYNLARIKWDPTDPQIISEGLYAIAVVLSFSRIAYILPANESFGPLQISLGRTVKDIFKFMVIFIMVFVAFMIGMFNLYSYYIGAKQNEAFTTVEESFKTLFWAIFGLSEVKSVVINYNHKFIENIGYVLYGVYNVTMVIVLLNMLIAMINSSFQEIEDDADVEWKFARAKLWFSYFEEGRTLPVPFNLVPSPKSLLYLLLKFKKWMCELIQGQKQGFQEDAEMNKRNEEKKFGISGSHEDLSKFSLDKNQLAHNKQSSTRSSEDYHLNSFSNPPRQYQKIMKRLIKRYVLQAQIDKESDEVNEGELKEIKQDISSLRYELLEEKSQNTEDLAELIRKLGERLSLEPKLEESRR
TRPC6 act – mouse TRPC6 channel activation. HEK293-TRPC6 membrane potential dye fluorescence; hits give high values. Q61143. B-score at 10 µM. AID 2550. 310,000 compounds, 0.13% hits;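 active means B-score of the integrated fluorescence ratio above library mean plus 3 SD, and starting fluorescence ratio within library mean plus 5 SD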;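 further: higher score means more depolarization so channel activation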
TRPC4 agonist – opens the mouse TRPC4 cation channel | Q9QUQ5 | HEK293 TRPC4beta/mu-opioid, Fluo4 calcium fluorescence; hits give high values | B-score at 10 µM | 310,000 compounds, 0.49% hits | AID 2237;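 active means B-score above 5 SD of library B-scores, and initial fluorescence ratio not above library mean plus 5 SD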;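 further: positive B-score marks a calcium rise read as TRPC4 activation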
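Assay system: HEK293 stable line with TRPC4beta plus mu-opioid receptor; schedule: 45 min room-temperature Fluo4 loading, 110 s read; technique: kinetic Fluo4 calcium fluorescence; evaluation: integrated baseline-normalised fluorescence ratio, converted to per-well B score; controls: buffer (low) and maximal DAMGO (high)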
TRPC4 sel inh 2 – second selectivity test of TRPC6 inhibitors: effect on mouse TRPC4; inhibition, % at 10 µM; shares compounds with TRPC6 inh; 920 compounds, 42% hits; HEK293 TRPC4/MOR, membrane potential dye fluorescence; channel activated by saturating DAMGO dose;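 active means compounds whose fluorescence signal differed from control wells by over 3 SD, either direction, in both duplicate plates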
TRPC4 spec – selectivity of TRPC6 inhibitors: effect on mouse TRPC4; shares compounds with TRPC6 inh; HEK293 TRPC4/mu-opioid, membrane potential fluorescence; activity change, negative = inhibition, % at 10 µM; 920 compounds, 61% hits;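 active means rise or fall in signal beyond 3 SD of buffer-only wells in both replicate plates, either sign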;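 further: integrated kinetic ratio of fluorescence range over baseline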
HEK293 MPD ctr 2-1 – second counter-screen for TRPC6 inhibitors: parental HEK293 cells; shares compounds with TRPC6 inh; parental HEK293 membrane potential dye fluorescence; maximal acetylcholine challenge after compound addition; signal change vs control, % at 10 µM; 920 compounds, 31% hits;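 active means membrane potential signal moving either way by over 3 SD of the maximum-effect control, in both duplicate plates, meaning non-specific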
HEK293 MPD ctr-1 – checks TRPC6 inhibitor effects in parental HEK293 cells; parental HEK293 membrane potential dye fluorescence; 920 compounds, 60% hits; membrane potential signal change, % at 10 µM; shares compounds with TRPC6 inh;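 active means membrane potential signal shifting up or down by more than 3 SD of buffer-only wells, on both duplicate plates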
HEK293 MPD ctr-2 – parental HEK293 nonspecific activity of TRPC6 modulators. shares compounds with TRPC6 inh. membrane potential dye fluorescence. membrane potential signal change, % at 10 µM. 2,400 compounds, 51% hits. AID 488924;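 active means membrane potential signal moves up or down beyond 5 SD from buffer-only wells, on both duplicate plates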
HEK293 MPD ctr 2-2 – second counter-screen for TRPC6 modulators: effect in parental HEK293 cells. 2,400 compounds, 14% hits. inhibition, % at 10 µM. shares compounds with TRPC6 inh. membrane potential dye fluorescence; after compound, maximal acetylcholine stimulation;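 active means membrane potential signal drops by more than 5 SD from the mean control signal, in both duplicate plates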
TRPC4/MOR mod – tests whether TRPC6 modulators also affect mouse TRPC4; shares compounds with TRPC6 inh; AID 488927; percent change from control (negative = decrease, positive = increase), % at 10 µM; HEK293 TRPC4/mu-opioid, membrane potential fluorescence; 2,400 compounds, 69% hits;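 active means membrane potential signal moved up or down beyond 5 SD of buffer control wells, in both duplicate plates, actives on both sides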
TRPC4/MOR inh 2 – mouse TRPC4 off-target activity of TRPC6 modulators, second screen; shares compounds with TRPC6 inh; HEK293 TRPC4/mu-opioid, membrane potential dye fluorescence; stimulated with maximal-effect DAMGO; inhibition, % at 10 µM; 2,400 compounds, 55% hits;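 active means drop in membrane potential signal beyond 5 SD of the control wells in both duplicate plates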;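 further: TRPC4 counter screen for TRPC6 hits run under conditions tuned for TRPC6 not TRPC4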
TRPC6 inh conf – confirmation of mouse TRPC6 inhibitors; 3,300 compounds, 43% hits; HEK293-TRPC6, membrane potential dye, ACh-evoked depolarization; AID 488960; inhibition, % at 10 µM; shares compounds with TRPC6 inh;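 active means fluorescence ratio falls more than 5 SD below the full-stimulation control mean, in both duplicate runs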;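 further: integrated fluorescence ratio of peak minus minimum over baseline after agonist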
TRPC6 act confirm – confirmation of mouse TRPC6 activators; HEK293-TRPC6 membrane potential dye fluorescence, FDSS; 2,800 compounds, 11% hits; shares compounds with TRPC6 inh; activation, % at 10 µM; AID 488961;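 active means ratio signal rise beyond 5 SD above unstimulated control wells' mean, seen in both duplicate runs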
Hits are given with their value. In the library only some 2.3% were active in any assay of this set; here they are far more common.

Screening CN(C)S(=O)(=O)c1cccc(C(=O)Nc2ccc(S(=O)(=O)N3CCCC3)cc2)c1 returned TRPC4 PAM inactive, TRPC6 inh -5.24, TRPC6 act inactive, TRPC4 agonist inactive, HEK293 MPD ctr-2 inactive, HEK293 MPD ctr 2-2 inactive, TRPC4/MOR mod inactive, TRPC4/MOR inh 2 inactive, TRPC6 inh conf inactive and TRPC6 act confirm inactive.
CSc1nc(SCC(N)=O)c2c3c(sc2n1)CN(C)CC3 was read as TRPC4 PAM inactive, TRPC4 block inactive, TRPC6 inh -10.8, TRPC6 act inactive, TRPC4 agonist inactive, HEK293 MPD ctr-2 -210.5%, HEK293 MPD ctr 2-2 68.0%, TRPC4/MOR mod -38.5%, TRPC4/MOR inh 2 47.0%, TRPC6 inh conf inactive and TRPC6 act confirm inactive.
`CCN(c1ccc(OC)cc1)S(=O)(=O)N1CCCC(C(=O)NCc2cccc(C)c2)C1` (centres undefined) gave TRPC4 PAM inactive, TRPC4 block inactive, TRPC6 inh inactive, TRPC6 act inactive and TRPC4 agonist inactive.
For CN(C)CCCN(C(=O)c1ccco1)c1nc2ccc(F)cc2s1 the results were TRPC4 PAM inactive, TRPC4 block inactive, TRPC6 inh -5.6, TRPC6 act inactive, TRPC4 agonist inactive, HEK293 MPD ctr-2 -150%, HEK293 MPD ctr 2-2 78%, TRPC4/MOR mod -39%, TRPC4/MOR inh 2 84%, TRPC6 inh conf 64% and TRPC6 act confirm inactive.
For Cc1ccc(C)c(CS(=O)(=O)c2cn(CC(=O)N3CCCCC3)c3ccccc23)c1 the results were TRPC4 PAM inactive, TRPC4 block inactive, TRPC6 inh inactive, TRPC6 act 12, TRPC4 agonist inactive, HEK293 MPD ctr-2 inactive, HEK293 MPD ctr 2-2 inactive, TRPC4/MOR mod inactive, TRPC4/MOR inh 2 inactive and TRPC6 act confirm 44%.
Screening N#Cc1ncc(-c2ccc3c(c2)OCCOCCOCCOCCO3)nc1C#N returned TRPC4 PAM inactive, TRPC4 block inactive, TRPC6 inh inactive, TRPC6 act inactive and TRPC4 agonist inactive.
Fc1ccc(COc2ccc(Br)cc2CNCC2CCCO2)cc1 (centres undefined) was read as TRPC4 PAM inactive, TRPC4 block inactive, TRPC6 inh inactive, TRPC6 act inactive and TRPC4 agonist inactive.
Screening Cc1cccc2c1Sc1ccc(Cl)cc1CC2N1CCNCC1 (centres undefined) returned TRPC4 PAM inactive, TRPC4 block inactive, TRPC6 inh -5.1, TRPC6 act inactive, TRPC4 agonist inactive, HEK293 MPD ctr-2 inactive, HEK293 MPD ctr 2-2 inactive, TRPC4/MOR mod inactive, TRPC4/MOR inh 2 61%, TRPC6 inh conf 43% and TRPC6 act confirm inactive.
